These results are taken from PubChem BioAssay.

Activity calls are given as the source filed them.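 The calls were made as follows, unless noted: active = inhibition at or above 50% relative to wild type and mutant plate controls; inactive = inhibition below 50%.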

Assay [1] can be described thus: inhibitors of TNFa-induced NFkB p65 translocation, primary screen, imaging, HUVEC, MLSMR starter and 10KST1 sets (AID 438;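 active = inhibition above 20% together with a positive visual image hit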;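 also: compound added about 3h40 before a 20 min TNFalpha stimulation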;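 as to inhibition: signal is the nuclear over cytoplasmic p65 intensity ratio per well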). Particulars: HUVEC TNFa-induced p65 nuclear translocation; cell count: measured here: nuclei count (cytotoxicity indicator), at 2.08 µM; inhibition: at 2 µM, stronger effect = higher value, 0% TNFa-plus-vehicle, 100% no-TNFa wells.
Assay [2] can be described thus: endothelial E-selectin expression blockers – imaging, HUVEC, immunofluorescence, MLSMR starter and 10KST1 sets, primary screen (AID 487;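 active = visually confirmed hit in the image check and inhibition above 20%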;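 as to inhibition: signal is fraction of cell area covered by stained E-selectin grains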;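 as to nuclei count: 100% = median nuclei count of all wells on the same plate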). Particulars: HUVEC TNFalpha-induced E-selectin immunofluorescence imaging, at 2 µM; inhibition: stronger effect = higher value; nuclei count: measured here: cell number, toxicity.
A short description of assay [3]: Primary imaging screen for DUSP6 inhibitors that restore phospho-Erk in transfected HeLa cells, chemical complementation (AID 609;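 active = compounds giving at least 50% inhibition in the cell-based MKP-3 phosphatase rescue imaging test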;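 as to inhibition: phospho-Erk level distribution per well compared with pooled transfected vehicle control wells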). The note with it: HeLa MKP-3 transfected, phospho-Erk imaging KS statistic, at 10 µM, cells stimulated with TPA for 15 min.
Assay [4] has as its target Dual specificity protein phosphatase 6 (Homo sapiens) (UniProt Q16828). Described as above. The note with it: HeLa MKP-3 transfected, phospho-Erk imaging KS statistic; at 10 µM; stronger effect = higher value; cells stimulated with TPA for 15 min.
For assay [5], the target named is Voltage-gated potassium channel subunit beta-2 (Rattus norvegicus) (UniProt P62483). Description: inhibitors of rat Kvbeta2 reductase activity – biochemical, NADPH fluorescence, primary screen (AID 622;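 active = fluorescence slope higher than the sample average by over 3 SD, cut at about -0.22 in these data, passing the limit was not always enough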;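 also: slope of raw intensity against log time taken from 70 to 1610 s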). Particulars: recombinant KvBeta, 4-cyanobenzaldehyde reduction, at 10 µM, stronger effect = higher value.
Sequence of Voltage-gated potassium channel subunit beta-2 (Rattus norvegicus) (P62483 whole entry, looked up): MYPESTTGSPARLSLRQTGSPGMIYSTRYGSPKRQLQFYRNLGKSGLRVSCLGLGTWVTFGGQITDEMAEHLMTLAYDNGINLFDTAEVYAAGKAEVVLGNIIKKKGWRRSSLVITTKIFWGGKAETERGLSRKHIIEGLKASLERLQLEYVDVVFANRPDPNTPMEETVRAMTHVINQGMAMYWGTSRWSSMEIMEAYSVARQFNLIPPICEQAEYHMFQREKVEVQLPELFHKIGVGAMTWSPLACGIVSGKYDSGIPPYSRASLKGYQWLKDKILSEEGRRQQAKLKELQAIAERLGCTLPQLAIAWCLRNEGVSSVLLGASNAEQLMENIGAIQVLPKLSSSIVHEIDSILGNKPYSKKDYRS
For assay [6] the target is unchanged. Put plainly: enhancers of rat Kvbeta2 NADPH turnover – biochemical, NADPH fluorescence, primary screen (AID 623;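 active = NADPH fluorescence slope more negative than the mean of all samples by about 3 SD, 99.7% confidence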;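 also: fluorescence intensity change per second fitted from 20 to 320 s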). Particulars: Recombinant KvBeta, NADPH fluorescence decrease slope, 10 min; at 10 µM; stronger effect = lower value.
Assay [7] deals with Alpha-2C adrenergic receptor (Homo sapiens) (UniProt P18825). Description: compounds altering alpha2C-coupled GIRK flux – cell-based, HEK293 alpha2C/GIRK1/2, thallium flux, primary screen (AID 624;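 active = fluorescence slope after compound addition differing from the mean of all screened samples at 99.7% confidence, in either direction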;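 also: slope of fluorescence ratio to pre-addition baseline per second over 15 to 24 s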). Particulars: thallium flux BTC fluorescence, at 10 µM, actives lie on both sides.
Sequence of Alpha-2C adrenergic receptor (Homo sapiens) (P18825 whole entry, looked up): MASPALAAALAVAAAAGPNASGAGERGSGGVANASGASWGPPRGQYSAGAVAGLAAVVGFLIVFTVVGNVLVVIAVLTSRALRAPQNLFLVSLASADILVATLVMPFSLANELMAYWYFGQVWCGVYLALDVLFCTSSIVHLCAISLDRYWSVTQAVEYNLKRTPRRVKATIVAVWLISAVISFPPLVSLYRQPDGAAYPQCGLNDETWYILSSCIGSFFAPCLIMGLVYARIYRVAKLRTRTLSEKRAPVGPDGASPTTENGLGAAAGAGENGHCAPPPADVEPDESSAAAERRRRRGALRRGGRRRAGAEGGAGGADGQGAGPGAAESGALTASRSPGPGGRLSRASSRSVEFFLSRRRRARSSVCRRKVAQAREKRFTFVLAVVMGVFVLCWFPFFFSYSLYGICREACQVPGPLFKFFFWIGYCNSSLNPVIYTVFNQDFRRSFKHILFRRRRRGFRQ
Assay [8] can be described thus: loss of swimming-algae plug formation – whole organism, Chlamydomonas reinhardtii, WT vs cilia-less mutant, absorbance, 96-well, primary screen (AID 463189).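 Also: 0% = wild type cc124 cells in DMSO and 100% = ciliumless bld1 mutant cells.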 Particulars: Chlamydomonas reinhardtii gravitaxis, OD600 absorbance, 2 days; at 10 µM; stronger effect = higher value.
A short description of assay [9]: inhibitors of larval lipid processing in zebrafish, primary screen, whole organism, PED6 fluorescence, gall bladder and intestine (AID 686;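 active = a full or partial loss of lipid-probe fluorescence in the fish gall bladder, intestine or both, judged by eye; inactive = no fluorescence loss, or compound toxic to the fish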;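 also: larvae 5 to 7 days old with five fish per well; signal comes from phospholipase A2 cleavage of quenched PED6 carried via bile; overnight exposure to compound and PED6 before scoring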). The note with it: Zebrafish larvae PED6 lipid processing, fluorescence scoring; screened at 20 µM (by protocol). Put shortly:
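Doses: 20 µM single dose. Test system: live zebrafish larvae aged 5-7 days, whole organism. Quantity: five larvae per well. Measured by: By-eye fluorescence microscopy. Reagent: ingested quenched lipid PED6 at 100 nM. Read-out: visual per-well fluorescence inhibition score. Times: overnight exposure of larvae to compound plus PED6.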

The mark [10] stands for this setting: measured here: cell density z-score.
Where [11] appears, read: measured here: nuclear c-Myc green intensity z-score.
The mark [12] stands for this setting: measured here: nuclear pErk red intensity z-score, stronger effect = higher value.

Sequence of Dual specificity protein phosphatase 6 (Homo sapiens) (Q16828 whole entry, looked up): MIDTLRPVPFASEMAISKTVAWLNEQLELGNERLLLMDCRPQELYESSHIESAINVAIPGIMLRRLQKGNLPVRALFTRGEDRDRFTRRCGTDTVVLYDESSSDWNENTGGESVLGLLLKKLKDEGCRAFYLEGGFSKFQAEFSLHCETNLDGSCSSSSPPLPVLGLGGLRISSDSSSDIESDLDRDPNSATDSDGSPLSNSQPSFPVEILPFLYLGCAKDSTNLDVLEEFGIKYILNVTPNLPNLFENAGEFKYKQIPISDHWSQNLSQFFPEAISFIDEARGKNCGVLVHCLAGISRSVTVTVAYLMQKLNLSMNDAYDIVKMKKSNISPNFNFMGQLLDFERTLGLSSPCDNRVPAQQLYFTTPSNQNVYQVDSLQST

Turning to `C=CCOc1nc(-c2ccncc2)nc2ccccc12`, in assay [1], the cell count turned out to be 345. In addition, the inhibition in assay [1] was 4.5% (inactive); in assay [2], -73.4% (inactive); in assay [4], 16.1% (inactive); in assay [8], 79.7% (active). In assay [2], the nuclei count amounted to 130%. Moreover, the figures for the z-score in assay [3] (setting [10]), in [3] (setting [11]) and in [3] (setting [12]) were 0.583, -0.0101 and -0.88, respectively. In addition, the fluorescence slope in assay [5] was -0.491 (inactive). Moreover, the NADPH fluorescence slope in assay [6] is -3.3e-05 (inactive). In addition, the slope in assay [7] was 0.00589 (inactive).
In the case of `CC(=O)Oc1ccccc1C1OC(=O)c2ccccc2N1C(C)=O` (configuration not stated), the cell count in [1] is 435. The inhibition in assay [1] is -26.4% (inactive); in [2] it was -136% (inactive); in [4], 17.7% (inactive); in [8], 23.1% (inactive). This compound also displayed a nuclei count in assay [2] of 171%. Further, the z-score in assay [3] (setting [10]) is -0.279; in assay [3] (setting [11]), -1.25; in [3] (setting [12]), -0.306. Moreover, the fluorescence slope in assay [5] was -0.274 (inactive). In assay [6], the NADPH fluorescence slope was 9.9e-06 (inactive). Also, in assay [7], the slope is 0.00513 (inactive). The compound was called inactive in assay [9].
As to `COc1cccc(NC(=O)CSC2=C(C#N)C(c3ccco3)C3=C(CCCC3=O)N2)c1` (configuration not stated), the cell count in assay [1] turned out to be 474. The inhibition is -0.1% (inactive) in assay [1], -19.9% (inactive) in assay [2], -3.98% (inactive) in [4] and 2.98% (inactive) in [8]. For the same compound, the nuclei count in assay [2] stood at 101%. Also, the z-score in assay [3] (setting [10]) was 0.0221; in assay [3] (setting [11]), -0.732; in assay [3] (setting [12]), 2.07. Further, in assay [5], the fluorescence slope is -0.506 (inactive). Moreover, the NADPH fluorescence slope in assay [6] is -6.2e-05 (inactive). Moreover, the slope in assay [7] is 0.00557 (inactive). In addition, in assay [9], the call was inactive.
As for `Cn1ncc(N=Cc2ccccc2)c1C(N)=O`, the cell count in [1] came out at 599. The inhibition in assay [1] was 2.9% (inactive); in assay [2], -32.8% (inactive); in assay [4], 18.6% (inactive); in [8], -3.53% (inactive). The nuclei count in [2] came out at 138%. Moreover, the z-score is -2.18 in assay [3] (setting [10]), 0.507 in assay [3] (setting [11]) and 1.65 in assay [3] (setting [12]). In addition, the fluorescence slope in assay [5] is -0.54 (inactive). The NADPH fluorescence slope in assay [6] is -8.2e-05 (inactive). Moreover, in assay [7], the slope is 0.00589 (inactive). Also, in [9], the compound was called inactive.
For `O=c1c(-c2ccc3c(c2)OCCO3)c(C(F)(F)F)oc2cc(O)cc(O)c12`, in assay [1], the cell count amounted to 534. In addition, the inhibition in [1] is -10.2% (inactive); in [2], -138% (inactive); in [4] it was 1.9e-07% (inactive); in [8] it was 29.9% (inactive). In assay [2], this compound displayed a nuclei count of 131%. In addition, the z-score in [3] (setting [10]) is 1.65; in assay [3] (setting [11]) it was -1.41; in [3] (setting [12]), -0.0254. Also, the fluorescence slope in assay [5] is -0.533 (inactive). In [6], the NADPH fluorescence slope was -4e-05 (inactive). In assay [7], the slope is 0.00864 (inactive). The call in assay [9] was inactive.
For the compound `Fc1ccccc1-c1nc(N2CCCCC2)c2ccccc2n1`, the cell count in assay [1] was 364. The inhibition in assay [1] was -8.4% (inactive); in assay [2], -149% (inactive); in assay [4] it was 6.04% (inactive); in assay [8], 140% (active). In addition, in assay [2], the nuclei count worked out at 173%. Also, the z-score in [3] (setting [10]) was 1.66; in assay [3] (setting [11]), 0.183; in assay [3] (setting [12]), -1.27. Moreover, the fluorescence slope in assay [5] is -0.447 (inactive). In addition, in assay [6], the NADPH fluorescence slope is -5.7e-06 (inactive). For the same compound, the slope in [7] is 0.00522 (inactive). Besides, the compound was called inactive in assay [9].
Consider `CN(C)CCCN1C(=O)C(O)=C(C(=O)c2cc3ccccc3o2)C1c1ccccn1` (configuration not stated), for which the cell count in assay [1] is 511. The inhibition in assay [1] is -3.3% (inactive); in assay [2], -212% (inactive); in assay [4], 12.3% (inactive); in assay [8], -5.31% (inactive). The same compound gave a nuclei count in assay [2] of 137%. Moreover, the z-score in assay [3] (setting [10]) is 2.7; in assay [3] (setting [11]) it was -1.21; in [3] (setting [12]), -1.13. In addition, in [5], the fluorescence slope is -0.525 (inactive). Further, the NADPH fluorescence slope in [6] is -4.7e-05 (inactive). Further, in [7], the slope was 0.00446 (inactive). Moreover, in assay [9], the compound was classed as inactive.
Take `CCOC(=O)c1c(C)n(C)c2ccc(OC)c(NC(=O)CN3CCSCC3)c12`: the cell count in assay [1] turned out to be 331. Besides, the inhibition in [1] is -7.1% (inactive); in assay [2] it was 35.2% (inactive); in assay [4], 5.42% (inactive); in [8], 37% (inactive). In assay [2], this compound returned a nuclei count of 91.7%. The values for the z-score in assay [3] (setting [10]), in [3] (setting [11]) and in assay [3] (setting [12]) were -1.52, -0.0806 and 1.39, respectively. The fluorescence slope in assay [5] is -0.449 (inactive). In addition, the NADPH fluorescence slope in assay [6] is -1.5e-05 (inactive). The slope in [7] was 0.0065 (inactive). Further, the outcome in assay [9] was inactive.
As to `CCc1cc(=O)oc2c(CN3CCCC3)c(O)c(Cl)cc12`, the cell count in assay [1] is 285. For the same compound, the inhibition in assay [1] was -8.8% (inactive); in assay [2], -56.3% (inactive); in assay [4], 21% (inactive); in assay [8], -9.29% (inactive). Moreover, in [2], the nuclei count was determined as 98.8%. In addition, the values for the z-score in assay [3] (setting [10]), in [3] (setting [11]) and in [3] (setting [12]) were 1.82, -0.243 and -0.206, respectively. In assay [5], the fluorescence slope was -0.247 (inactive). Also, the NADPH fluorescence slope in assay [6] was -3.3e-05 (inactive). Further, the slope in [7] is 0.0046 (inactive).
Take `CCCOc1cc(CN2CCCCC2)cc(C(C)=O)c1`: the cell count in assay [1] was found to be 662. The inhibition in [1] is -7.2% (inactive); in assay [2], -40.5% (inactive); in assay [4] it was 15.1% (inactive); in assay [8] it was 3.11% (inactive). The compound also came in with a nuclei count in assay [2] of 182%. Moreover, the z-score in assay [3] (setting [10]) was 0.934; in assay [3] (setting [11]), -0.767; in assay [3] (setting [12]) it was 0.549. Further, in [5], the fluorescence slope is -0.493 (inactive). The NADPH fluorescence slope in assay [6] was -6.5e-05 (inactive). The slope in [7] was 0.00496 (inactive). The result in [9] was inactive.
As to `O=C(O)CC(NC(=O)COc1ccc(Cl)cc1Cl)C(=O)O` (configuration not stated), in assay [1], the cell count was 629. The inhibition in assay [1] was -19.5% (inactive); in assay [2] it was -11.7% (inactive); in [4], -9.66% (inactive); in assay [8], 0.167% (inactive). For the same compound, the nuclei count in [2] was 197%. In addition, the z-score in [3] (setting [10]) stood at 0.18; in assay [3] (setting [11]), 0.773; in assay [3] (setting [12]), 0.0309. In addition, the fluorescence slope in [5] was -0.404 (inactive). For the same compound, in assay [6], the NADPH fluorescence slope is -7.4e-05 (inactive). Also, the slope in [7] is 0.00527 (inactive). The compound was called inactive in [9].
Regarding `CCCCn1c(-c2ccc(Cl)cc2)nc2c(=O)n(C)c(=O)[nH]c21`, the cell count in [1] is 453. Further, the inhibition is -18.9% (inactive) in [1], -400% (inactive) in [2], 11% (inactive) in assay [4] and -2.64% (inactive) in [8]. Also, the nuclei count in [2] is 197%. Besides, the z-score was 0.0253 in [3] (setting [10]), -0.817 in assay [3] (setting [11]) and 1.4 in assay [3] (setting [12]). The fluorescence slope in assay [5] was -0.398 (inactive). The NADPH fluorescence slope in assay [6] is -5.4e-06 (inactive). The slope in [7] is 0.00511 (inactive). The compound was classed as inactive in assay [9].
Consider `Cc1ccc(C2/C(=C(/O)c3ccc(OC(C)C)cc3)C(=O)C(=O)N2CCN2CCOCC2)cc1` (configuration not stated), for which the cell count in assay [1] was 526. Besides, the inhibition is -2% (inactive) in assay [1], 7.7% (inactive) in assay [2], -2.91% (inactive) in [4] and 2.83% (inactive) in assay [8]. In assay [2], this compound showed a nuclei count of 166%. Moreover, the z-score in assay [3] (setting [10]) came out at 0.417; in [3] (setting [11]), 1.31; in assay [3] (setting [12]), 0.598. The fluorescence slope in assay [5] was -0.295 (inactive). Also, the NADPH fluorescence slope in assay [6] was 1.7e-05 (inactive). Besides, the slope in [7] was 0.00456 (inactive). Further, in assay [9], the call was inactive.
